pIC50, pKi: −log10 of the molar value. Values after ≈ are worked out from the molar mass of the structure shown. One block for each compound: values may come before it.
Assays:
[1] = target: Sigma intracellular receptor 2 (Homo sapiens, UniProt Q5BJF2); assay: Displacement of [3H]-DTG from human sigma2 receptor expressed in human HEK293T cell membrane incubated for 90 mins by radioligand binding assay
[2] = target: Sigma non-opioid intracellular receptor 1 (Homo sapiens, UniProt Q99720); assay: Displacement of [3H]-LSD from human sigma1 receptor expressed in human HEK293T cell membrane incubated for 90 mins by radioligand binding assay
Chain of Sigma non-opioid intracellular receptor 1 (Q99720 whole entry): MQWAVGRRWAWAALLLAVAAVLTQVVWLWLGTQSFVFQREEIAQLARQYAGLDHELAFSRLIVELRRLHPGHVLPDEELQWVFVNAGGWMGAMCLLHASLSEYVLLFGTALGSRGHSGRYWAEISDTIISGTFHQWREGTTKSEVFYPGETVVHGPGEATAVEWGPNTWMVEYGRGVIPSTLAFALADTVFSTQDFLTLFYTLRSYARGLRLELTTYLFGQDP

D(3) dopamine receptor = D(3) dopamine receptor (Homo sapiens, UniProt P35462); assay: Displacement of [3H]-N-methylspiperone from human D3 receptor expressed in human HEK293T cell membrane incubated for 90 mins by radioligand binding assay
Chain of D(3) dopamine receptor (P35462 whole entry): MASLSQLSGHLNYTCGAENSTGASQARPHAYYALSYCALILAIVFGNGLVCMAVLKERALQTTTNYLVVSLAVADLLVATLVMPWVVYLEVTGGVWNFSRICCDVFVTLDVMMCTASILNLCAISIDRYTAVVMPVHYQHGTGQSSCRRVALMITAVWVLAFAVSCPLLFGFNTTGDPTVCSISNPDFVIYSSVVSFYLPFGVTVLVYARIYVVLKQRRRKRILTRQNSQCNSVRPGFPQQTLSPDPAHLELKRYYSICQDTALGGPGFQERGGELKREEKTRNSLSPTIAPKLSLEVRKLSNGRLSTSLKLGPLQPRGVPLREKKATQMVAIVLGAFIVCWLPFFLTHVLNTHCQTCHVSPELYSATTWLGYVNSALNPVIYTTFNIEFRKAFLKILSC

[3] = Inhibition of CYP2C9 in mouse liver Microsome using phenacetin as substrate in presence of NADPH by LC-MS/MS analysis
[4] = Inhibition of CYP2C9 in rat liver Microsome using phenacetin as substrate in presence of NADPH by LC-MS/MS analysis
Cytochrome P450 1A2 = target: T1, Cytochrome P450 1A2 (Homo sapiens, UniProt P05177); assay: Inhibition of CYP1A2 in human liver Microsome using phenacetin as substrate in presence of NADPH by LC-MS/MS analysis
T1 sequence (P05177 whole entry): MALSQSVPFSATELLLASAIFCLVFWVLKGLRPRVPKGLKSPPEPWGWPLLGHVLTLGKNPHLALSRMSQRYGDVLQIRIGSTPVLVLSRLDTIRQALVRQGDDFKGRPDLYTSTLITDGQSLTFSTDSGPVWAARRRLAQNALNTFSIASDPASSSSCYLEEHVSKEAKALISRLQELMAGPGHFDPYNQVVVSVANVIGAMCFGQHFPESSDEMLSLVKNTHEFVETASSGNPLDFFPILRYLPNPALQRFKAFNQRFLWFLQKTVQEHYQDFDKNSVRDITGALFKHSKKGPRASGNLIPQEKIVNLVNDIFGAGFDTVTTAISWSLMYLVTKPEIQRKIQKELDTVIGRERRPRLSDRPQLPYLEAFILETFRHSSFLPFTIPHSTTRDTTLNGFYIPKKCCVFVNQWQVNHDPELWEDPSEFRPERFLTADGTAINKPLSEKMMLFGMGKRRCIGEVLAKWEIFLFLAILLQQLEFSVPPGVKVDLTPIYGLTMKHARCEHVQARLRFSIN

[5] = target: Cytochrome P450 1A2 (Homo sapiens) (UniProt P05177)
[6] = target: Cytochrome P450 1A2 (Homo sapiens) (UniProt P05177); remark: listed apart in the source
Cytochrome P450 2D6 = Cytochrome P450 2D6 (Homo sapiens, UniProt P10635); assay: Inhibition of CYP2D6 in human liver Microsome using dextromethorphan as substrate in presence of NADPH by LC-MS/MS analysis
Chain of Cytochrome P450 2D6 (P10635 whole entry): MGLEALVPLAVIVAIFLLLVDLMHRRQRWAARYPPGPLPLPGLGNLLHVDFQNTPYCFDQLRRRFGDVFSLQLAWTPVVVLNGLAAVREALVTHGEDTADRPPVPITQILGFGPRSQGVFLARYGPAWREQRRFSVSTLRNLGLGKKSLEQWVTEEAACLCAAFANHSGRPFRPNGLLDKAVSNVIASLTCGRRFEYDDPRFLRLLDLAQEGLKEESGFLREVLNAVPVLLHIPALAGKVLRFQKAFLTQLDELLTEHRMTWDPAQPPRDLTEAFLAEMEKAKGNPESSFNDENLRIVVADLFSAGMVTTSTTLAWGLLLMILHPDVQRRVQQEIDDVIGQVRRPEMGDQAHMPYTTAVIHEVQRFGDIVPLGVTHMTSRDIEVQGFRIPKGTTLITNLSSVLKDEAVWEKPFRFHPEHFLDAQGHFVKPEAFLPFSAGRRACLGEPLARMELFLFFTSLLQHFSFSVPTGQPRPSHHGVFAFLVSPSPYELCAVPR

[7] = Stability of the compound in simulated gastric fluid at pH 1 to 2 assessed as compound remaining at 120 mins by LC-MS/MS analysis; conditions: simulated gi fluid, pH 1, 2 h
[8] = simulated gi fluid, pH 1, 2 h
[9] = target: T2, Adenosine receptor A3 (Homo sapiens) (UniProt P0DMS8); assay: Positive allosteric modulator activity in wild type human A3AR opioid receptor stably expressed in human HEK293 cell membrane assessed as increase in CI-IB-MECA induced [35S]GTPGAgammaS binding to receptor at 10 uM preincubated for 1 hrs with CI-IB-MECA further incubated with [35S]GTPGAgammaS for …; type: cell membranes; conditions: filed as positive allosteric modulator, time 3.0 hrs
T2 sequence (whole entry): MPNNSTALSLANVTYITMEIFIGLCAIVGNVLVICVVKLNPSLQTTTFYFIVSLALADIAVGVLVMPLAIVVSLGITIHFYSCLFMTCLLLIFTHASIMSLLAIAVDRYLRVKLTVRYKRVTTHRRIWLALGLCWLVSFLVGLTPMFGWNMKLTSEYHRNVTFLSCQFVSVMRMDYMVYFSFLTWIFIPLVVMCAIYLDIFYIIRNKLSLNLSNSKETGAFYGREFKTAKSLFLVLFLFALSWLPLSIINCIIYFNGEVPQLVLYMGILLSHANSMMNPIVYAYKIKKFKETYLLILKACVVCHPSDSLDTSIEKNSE

[10] = Stability in mouse plasma assessed as compound remaining and measured after 120 mins by LC-MS/MS analysis; conditions: 2 h
[11] = Stability in mouse plasma assessed as half life and measured after 120 mins by LC-MS/MS analysis; conditions: 2 h
[12] = Stability in human plasma assessed as compound remaining and measured after 120 mins by LC-MS/MS analysis; conditions: 2 h
[13] = target: 5-hydroxytryptamine receptor 2B (Homo sapiens, UniProt P41595); assay: Displacement of [3H]-LSD from human 5HT2B expressed in human HEK293 cell membrane incubated for 90 mins by radioligand binding assay; type: cell membranes
Chain of 5-hydroxytryptamine receptor 2B (P41595 whole entry): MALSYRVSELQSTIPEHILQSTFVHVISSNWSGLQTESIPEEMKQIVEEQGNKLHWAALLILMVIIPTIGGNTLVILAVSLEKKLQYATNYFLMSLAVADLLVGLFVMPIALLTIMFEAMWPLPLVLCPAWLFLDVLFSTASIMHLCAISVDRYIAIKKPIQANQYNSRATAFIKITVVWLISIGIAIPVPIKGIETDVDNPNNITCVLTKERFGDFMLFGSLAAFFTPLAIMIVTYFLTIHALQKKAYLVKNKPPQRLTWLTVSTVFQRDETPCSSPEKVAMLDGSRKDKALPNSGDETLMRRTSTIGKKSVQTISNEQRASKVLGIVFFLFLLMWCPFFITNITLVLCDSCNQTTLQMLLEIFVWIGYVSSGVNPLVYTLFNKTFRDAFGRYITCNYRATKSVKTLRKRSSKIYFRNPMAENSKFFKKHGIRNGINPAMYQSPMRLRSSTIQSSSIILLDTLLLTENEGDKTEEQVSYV
How it was run: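 Off-target panel run by the NIMH PDSP. Each derivative was first screened at 10 μM in radioligand binding.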

[14] = target: Sodium-dependent dopamine transporter (Homo sapiens, UniProt Q01959); assay: Displacement of [3H]-Win35428 from human DAT receptor expressed in human HEK293T cell membrane incubated for 90 mins by radioligand binding assay
Chain of Sodium-dependent dopamine transporter (Q01959 whole entry): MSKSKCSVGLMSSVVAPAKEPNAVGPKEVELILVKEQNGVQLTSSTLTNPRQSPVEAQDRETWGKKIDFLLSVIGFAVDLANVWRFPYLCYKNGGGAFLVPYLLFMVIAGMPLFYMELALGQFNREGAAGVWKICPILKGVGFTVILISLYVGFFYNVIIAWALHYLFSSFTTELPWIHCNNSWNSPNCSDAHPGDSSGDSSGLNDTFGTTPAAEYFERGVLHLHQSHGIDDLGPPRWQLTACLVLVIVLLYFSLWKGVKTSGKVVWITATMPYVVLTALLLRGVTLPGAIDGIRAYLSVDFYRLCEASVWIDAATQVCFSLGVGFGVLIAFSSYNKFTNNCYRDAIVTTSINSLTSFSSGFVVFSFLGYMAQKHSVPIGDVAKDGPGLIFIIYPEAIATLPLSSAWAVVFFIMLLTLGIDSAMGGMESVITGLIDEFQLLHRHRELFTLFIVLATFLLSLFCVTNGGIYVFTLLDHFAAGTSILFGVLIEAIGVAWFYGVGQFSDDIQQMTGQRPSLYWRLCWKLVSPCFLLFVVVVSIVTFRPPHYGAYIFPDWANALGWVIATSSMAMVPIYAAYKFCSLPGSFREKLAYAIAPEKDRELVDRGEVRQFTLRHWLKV

Mu-type opioid receptor = Mu-type opioid receptor (Homo sapiens, UniProt P35372); assay: Displacement of [3H]-DAMGO from human MOR receptor expressed in human HEK293 cell membrane incubated for 90 mins by radioligand binding assay
Chain of Mu-type opioid receptor (P35372 whole entry): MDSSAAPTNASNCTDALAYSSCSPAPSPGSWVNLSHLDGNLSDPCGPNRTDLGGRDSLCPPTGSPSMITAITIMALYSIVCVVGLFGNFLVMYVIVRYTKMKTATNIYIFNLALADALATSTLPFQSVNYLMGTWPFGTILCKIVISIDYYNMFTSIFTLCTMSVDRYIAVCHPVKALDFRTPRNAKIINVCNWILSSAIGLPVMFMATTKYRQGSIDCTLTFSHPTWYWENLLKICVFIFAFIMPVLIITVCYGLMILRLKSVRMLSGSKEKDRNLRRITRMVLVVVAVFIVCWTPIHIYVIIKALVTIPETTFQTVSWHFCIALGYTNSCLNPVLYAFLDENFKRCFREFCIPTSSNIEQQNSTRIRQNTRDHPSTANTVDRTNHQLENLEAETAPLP

Adenosine receptor A3 = target: T3, Adenosine receptor A3 (Homo sapiens, UniProt P0DMS8)
T3 sequence (P0DMS8 whole entry): T2 sequence (whole entry)

[15] = Clearance in Wistar rat plasma at 10 mg/kg, po and measured upto 24 hrs; type: ADME, organism-based
How it was run: (§1)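 Fasted male Wistar rats (RccHan:WIST), 6–10 weeks old at acclimation, three per group. Dosing was 0.5 mg/kg i.v. in DMSO:20% HPBCD (10:90), or 1, 3 and 10 mg/kg by oral gavage in DMSO:Kolliphor EL:PBS (15:15:70). Jugular blood was taken at 0.083–24 h (stated for i.v.) into heparin, and plasma was frozen at −70 °C. Parameters came from non-compartmental analysis.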

[16] = Permeability across basolateral to apical side in human Caco-2 cells assessed as compound recovery at 10 uM measured upto 120 mins by LC-MS/MS analysis; type: ADME, cell-based; conditions: caco-2, 2 h
[17] = Stability of the compound in simulated intestinal fluid at pH 6 to 8 assessed as compound remaining at 120 mins by LC-MS/MS analysis; conditions: simulated gi fluid, pH 6, 2 h
[18] = Tmax in Wistar rat plasma at 1 to 10 mg/kg, po and measured after 2 hrs; type: ADME, organism-based; conditions: dose 1-10 mg/kg; how it was run: as §1
[19] = simulated gi fluid, pH 6, 2 h
[20] = Half life in Wistar rat at 3 mg/kg, po and measured upto 24 hrs; conditions: in vivo
[21] = Stability in rat plasma assessed as half life and measured after 120 mins by LC-MS/MS analysis; conditions: 2 h
[22] = human, microsomes, 2 h, 3 µM
[23] = mouse, microsomes, 2 h, 3 µM
[24] = Half life in Wistar rat at 10 mg/kg, po and measured upto 24 hrs; conditions: in vivo
in vivo [25] = conditions: Wistar, rat, po, 3 mg/kg
[26] = Microsomal stability in human liver microsomes assessed as parent compound remaining at 3 uM incubated for 120 mins by LC-MS/MS analysis; conditions: 2 h
[27] = Stability in human plasma assessed as half life and measured after 120 mins by LC-MS/MS analysis; conditions: 2 h
[28] = Clearance in Wistar rat assessed as parent compound remaining at 3 mg/kg, po and measured upto 24 hrs; type: ADME, organism-based; conditions: in vivo; how it was run: as §1
[29] = Cmax in Wistar rat plasma at 10 mg/kg, po and measured after 2 hrs; type: ADME, organism-based; set-up: time 2 hrs, dose 10 mg/kg, route po; conditions: in vivo; how it was run: as §1
[30] = Aqueous solubility of compound at pH 7.4 by PDA spectrophotometric analysis; conditions: buffer
[31] = Half life in Wistar rat at 0.5 mg/kg, iv and measured upto 24 hrs; type: ADME, organism-based; conditions: in vivo; how it was run: as §1
[32] = Microsomal stability in mouse liver microsomes assessed as parent compound remaining at 3 uM incubated for 120 mins by LC-MS/MS analysis; conditions: 2 h
[33] = target: Voltage-gated inwardly rectifying potassium channel KCNH2 (Homo sapiens, UniProt Q12809); assay: Inhibition of human ERG stably transfected in HEK293 cells incubated for 2 hrs by TAMRA fluorescence polarization assay
Chain of Voltage-gated inwardly rectifying potassium channel KCNH2 (Q12809 whole entry): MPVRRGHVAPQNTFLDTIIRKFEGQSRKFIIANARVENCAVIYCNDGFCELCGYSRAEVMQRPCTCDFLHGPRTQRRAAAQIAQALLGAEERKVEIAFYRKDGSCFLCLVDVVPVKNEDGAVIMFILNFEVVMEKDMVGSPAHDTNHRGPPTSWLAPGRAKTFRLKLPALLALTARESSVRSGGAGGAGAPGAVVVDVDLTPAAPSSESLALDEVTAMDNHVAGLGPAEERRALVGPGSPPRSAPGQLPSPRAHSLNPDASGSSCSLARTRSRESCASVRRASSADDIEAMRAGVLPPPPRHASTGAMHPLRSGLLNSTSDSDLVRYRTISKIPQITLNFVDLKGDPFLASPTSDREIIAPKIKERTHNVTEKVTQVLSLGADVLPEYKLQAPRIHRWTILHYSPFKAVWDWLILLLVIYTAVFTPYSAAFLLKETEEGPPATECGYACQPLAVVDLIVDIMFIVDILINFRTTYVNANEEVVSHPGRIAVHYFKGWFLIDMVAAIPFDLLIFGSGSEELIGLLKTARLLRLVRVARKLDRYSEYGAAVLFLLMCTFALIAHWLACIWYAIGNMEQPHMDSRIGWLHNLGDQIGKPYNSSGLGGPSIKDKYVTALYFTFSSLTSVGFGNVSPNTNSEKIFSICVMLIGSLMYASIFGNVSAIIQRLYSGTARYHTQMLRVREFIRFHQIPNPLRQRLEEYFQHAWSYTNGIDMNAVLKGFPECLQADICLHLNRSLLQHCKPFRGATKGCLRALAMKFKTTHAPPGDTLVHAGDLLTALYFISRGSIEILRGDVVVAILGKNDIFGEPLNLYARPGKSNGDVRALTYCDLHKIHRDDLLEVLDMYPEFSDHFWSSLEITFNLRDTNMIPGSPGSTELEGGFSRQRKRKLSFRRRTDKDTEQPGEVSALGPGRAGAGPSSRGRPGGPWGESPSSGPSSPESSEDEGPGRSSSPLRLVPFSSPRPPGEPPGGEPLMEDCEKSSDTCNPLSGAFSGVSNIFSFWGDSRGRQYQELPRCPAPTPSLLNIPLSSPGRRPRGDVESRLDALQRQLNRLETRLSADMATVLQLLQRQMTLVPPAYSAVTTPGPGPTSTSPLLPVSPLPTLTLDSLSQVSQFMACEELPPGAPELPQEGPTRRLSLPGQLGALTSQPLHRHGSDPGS

[34] = Clearance in Wistar rat plasma at 3 mg/kg, po and measured upto 24 hrs; type: ADME, organism-based; how it was run: as §1
[35] = MRT in Wistar rat at 1 mg/kg, po and measured upto 24 hrs; type: ADME, organism-based; conditions: plasma, 3 mg/kg, in the assay text read “3 mg/kg” for “1 mg/kg”; how it was run: as §1
[36] = Microsomal stability in rat liver microsomes assessed as parent compound remaining at 3 uM incubated for 120 mins by LC-MS/MS analysis; conditions: 2 h
[37] = Clearance in Wistar rat plasma at 1 mg/kg, po and measured upto 24 hrs; type: ADME, organism-based; how it was run: as §1
[38] = Stability in rat plasma assessed as compound remaining and measured after 120 mins by LC-MS/MS analysis; conditions: 2 h
[39] = rat, microsomes, 2 h, 3 µM
[40] = Permeability across apical to basolateral side in human Caco-2 cells assessed as compound recovery at 10 uM measured upto 120 mins by LC-MS/MS analysis; type: ADME, cell-based; conditions: caco-2, 2 h
in vivo [41] = conditions: Wistar, rat, po, 10 mg/kg
[42] = Protein binding in rat plasma assessed as bound fraction at 10 uM and measured for 5 hrs by LC-MS/MS based dialysis analysis
[43] = Protein binding in human plasma assessed as bound fraction at 10 uM and measured for 5 hrs by LC-MS/MS based dialysis analysis
[44] = Protein binding in mouse plasma assessed as bound fraction at 10 uM and measured for 5 hrs by LC-MS/MS based dialysis analysis
Translocator protein = Translocator protein (Homo sapiens, UniProt P30536); assay: Inhibition of human TPSO receptor expressed in human HEK293T cell membrane incubated for 90 mins by radioligand binding assay
Chain of Translocator protein (P30536 whole entry): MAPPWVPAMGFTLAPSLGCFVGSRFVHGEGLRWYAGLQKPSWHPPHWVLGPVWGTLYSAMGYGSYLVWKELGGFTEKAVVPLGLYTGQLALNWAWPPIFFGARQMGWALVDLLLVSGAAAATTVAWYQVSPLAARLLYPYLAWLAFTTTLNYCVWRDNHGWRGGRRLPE

Chain of Sigma intracellular receptor 2 (Q5BJF2 whole entry): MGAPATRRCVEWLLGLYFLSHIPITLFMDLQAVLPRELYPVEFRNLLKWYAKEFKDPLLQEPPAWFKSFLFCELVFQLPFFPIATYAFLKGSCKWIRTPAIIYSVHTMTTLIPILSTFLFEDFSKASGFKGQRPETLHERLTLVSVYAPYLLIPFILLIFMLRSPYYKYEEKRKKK

SMILES: Clc1ccc(Nc2nc3ccccc3c3[nH]c(C4CCCCCCCC4)nc23)cc1Cl
- pKi [1]: 6.04
- pKi [2]: 5.29

SMILES: Clc1ccc(Nc2nc3ccccc3c3[nH]c(C4CCCCCCCCCC4)nc23)cc1Cl
- pKi (D(3) dopamine receptor): 5.28

SMILES: Clc1ccc(COC(Cn2ccnc2)c2ccc(Cl)cc2Cl)c(Cl)c1 (stereo unspecified) [MICONAZOLE]
- pIC50 [3]: 4.42
- pIC50 [4]: 4.42
- pIC50 (Cytochrome P450 1A2): 5.34
- pIC50 [5]: 5.34
- pIC50 [6]: 5.34
- pIC50 (Cytochrome P450 2D6): 5.79

- Stability [7]: 0%
- t1/2 [8]: 0.255 h
SMILES: COc1ccc2[nH]c([S+]([O-])Cc3ncc(C)c(OC)c3C)nc2c1 (stereo unspecified) [OMEPRAZOLE]

SMILES: Clc1ccc(Nc2nc3ccccc3c3[nH]c(C4CC5C=CC4CC5)nc23)cc1Cl (racemic)
- Activity [9]: 100%

SMILES: CCN(CC)CCOC(=O)c1ccc(N)cc1 [PROCAINE]
- Stability [10]: 0%
- t1/2 [11]: 0.00183 h
- Stability [12]: 0%

SMILES: CCCC(CCC)c1nc2c(Nc3ccc(Cl)c(Cl)c3)nc3ccccc3c2[nH]1
- pKi [1]: 5.87
- pKi [2]: 5.83
- pKi [13]: 5.87

SMILES: Clc1ccc(Nc2nc3ccccc3c3[nH]c([C@@H]4C[C@@H]5CCC[C@@H](C5)C4)nc23)cc1Cl
- pKi [14]: 6.33
- pKi (Mu-type opioid receptor): 5.14

SMILES: Clc1ccc(Nc2nc3ccccc3c3[nH]c(C4CCCCC4)nc23)cc1Cl
- pKi (Adenosine receptor A3): 5.70

SMILES: Clc1ccc(Nc2nc3ccccc3c3[nH]c(C4CCC=CCC4)nc23)cc1Cl
- CL/F [15]: 16.2 mL/min/kg
- Stability [10]: 83.5%
- permeability [16]: 78%
- Stability [17]: 100%
- Stability [7]: 69.1%
- Tmax [18]: 2 h
- t1/2 [19]: 9.55 h
- t1/2 [20]: 1.29 h
- t1/2 [21]: 9.67 h
- pIC50 (Cytochrome P450 1A2): 5.16
- t1/2 [22]: 3.33 h
- t1/2 [23]: 3.23 h
- t1/2 [24]: 2.6 h
- pKi [1]: 6.24
- bioavailability at 24 h (in vivo [25]): 28.7%
- Stability [26]: 81.2%
- t1/2 [27]: 2.65 h
- remaining at 24 h [28]: 50%
- Cmax [29]: 1780 ng/mL
- solubility [30]: 0.39 µg/mL (≈ 0.921 µM)
- t1/2 [8]: 3.4 h
- t1/2 [31]: 2.38 h
- Stability [32]: 76.4%
- pIC50 [33]: 5.22
- CL/F [34]: 26.3 mL/min/kg
- MRT [35]: 3.98 h
- Stability [36]: 52.1%
- pIC50 [5]: 5.16
- CL/F [37]: 7.45 mL/min/kg
- t1/2 [11]: 11.6 h
- pKi [2]: 5.33
- pIC50 [6]: 5.16
- Stability [38]: 88.7%
- Stability [12]: 69.7%
- t1/2 [39]: 1.17 h
- permeability [40]: 48.1%
- bioavailability at 24 h (in vivo [41]): 47.5%
- PPB [42]: 99.1%

- Stability [38]: 83.9%
SMILES: COc1ccc([C@@H]2Sc3ccccc3N(CCN(C)C)C(=O)[C@@H]2OC(C)=O)cc1 [DILTIAZEM]

SMILES: CC(=O)CC(c1ccccc1)c1c(O)c2ccccc2oc1=O (stereo unspecified) [WARFARIN]
- PPB [43]: 96.3%
- PPB [44]: 83.6%

SMILES: Clc1ccc(Nc2nc3ccccc3c3[nH]c(C4CCCCCCCCCCC4)nc23)cc1Cl
- pKi (D(3) dopamine receptor): 5.12

SMILES: Ic1ccc(Nc2nc3ccccc3c3[nH]c(C4CCCCC4)nc23)cc1
- pKi (D(3) dopamine receptor): 6.07

SMILES: CCCC(CCC)c1nc2c(Nc3ccc(I)cc3)nc3ccccc3c2[nH]1
- pKi [1]: 6.05
- pKi (Translocator protein): 6.91
